Measurements published in ChEMBL document CHEMBL1145857, “Toward tissue-selective pancreatic B-cells KATP channel openers belonging to 3-alkylamino-7-halo-4H-1,2,4-benzothiadiazine 1,1-dioxides” (J Med Chem, 2003).

Experiments:
Format in all cases: functional
Rattus norvegicus [1] = species: Rattus norvegicus; test: Percent inhibition of residual insulin release from rat pancreatic islets in the presence of 16.7 mM glucose at 1 uM concentration
How it was run: (§1)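 Islets isolated by collagenase from fed Wistar rats (180–220 g); groups of 10 islets preincubated 30 min at 37 °C in bicarbonate salt medium with 2.8 mM glucose and 0.5% dialyzed albumin under O2/CO2 95:5, then incubated 90 min at 37 °C with 16.7 mM glucose plus drug. Insulin measured by radioimmunoassay against rat insulin standard; residual release as % of drug-free 16.7 mM glucose control; IC50 estimated.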

Rattus norvegicus [2] = species: Rattus norvegicus; test: Concentration required to inhibit insulin release in rat
Rattus norvegicus [3] = species: Rattus norvegicus; test: Percent inhibition of residual insulin release from rat pancreatic islets in the presence of 16.7 mM glucose at 50 uM concentration; how it was run: as §1
Rattus norvegicus [4] = species: Rattus norvegicus; test: Effective dose required for relaxation of the 30 mM KCl-induced contraction of rat aortic rings; conditions: Aorta, read-out: ED50 (the source's name)
How it was run: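 Endothelium-denuded transverse aortic rings (3–4 mm) from fed Wistar rats (180–220 g); isometric tension by force transducer. After 60 min equilibration, contracted with 30 mM KCl; once stable, drug added cumulatively to maximal relaxation or 0.3 mM. Relaxation as % of KCl contraction; ED50 (50% inhibition of KCl plateau) from dose–response curves; mean ± SEM (n).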

Rattus norvegicus [5] = species: Rattus norvegicus; test: Estimated selectivity ratio of ED50 and IC50 in rat was calculated
Rattus norvegicus [6] = species: Rattus norvegicus; test: Percent inhibition of residual insulin release from rat pancreatic islets in the presence of 16.7 mM glucose at 10 uM concentration; how it was run: as §1

Row | SMILES | RIS (Rattus norvegicus [1]) [%] | IC50 (Rattus norvegicus [2]) [µM] | RIS (Rattus norvegicus [3]) [%] | EC50 (Rattus norvegicus [4]) [µM] | Selectivity (Rattus norvegicus [5]) | RIS (Rattus norvegicus [6]) [%]
1 | CC(C)C(C)NC1=NS(=O)(=O)c2cc(Cl)ccc2N1 (configuration not stated) | 88.1 | > 10 | 11 | 1.2 | <0.12 | 62.7
2 | O=S1(=O)N=C(NC2CC2)Nc2ccc(Cl)cc21 | 84 | 3.4 | 5.8 | 190 | 56 | 26.6
3 | CCNC1=NS(=O)(=O)c2cc(Cl)ccc2N1 | 29.2 | < 1 | 2.1 | 39.9 | >40 | 10.7
4 | CNC1=NS(=O)(=O)c2cc(Br)ccc2N1 | 69.9 | 1.8 | 6.4 | 31 | 17 | 7.3
5 | O=S1(=O)NC(NC2CC2)=Nc2ccc(Br)cc21 | 85.1 | 3.1 | 4.6 | 89.4 | 29 | 21.1
6 | CCCNC1=NS(=O)(=O)c2cc(Br)ccc2N1 | – | < 10 | 7.1 | 5.9 | >0.6 | 34.7
7 | O=S1(=O)NC(NC2CC2)=Nc2ccc(F)cc21 | 104.5 | 5.1 | 7.5 | > 300 | >58 | 32.5
8 | O=S1(=O)NC(NCC2CC2)=Nc2ccc(Cl)cc21 | – | > 10 | 15.2 | 41.2 | <4 | 65.9
9 | CCCNC1=NS(=O)(=O)c2cc(Cl)ccc2N1 | 83.4 | – | 3.6 | 55.5 | 21 | 14.2
10 | CCC(CC)NC1=NS(=O)(=O)c2cc(Cl)ccc2N1 | 93.7 | 4.5 | 8.1 | 93.6 | 21 | 31.7
11 | CCC(C)NC1=NS(=O)(=O)c2cc(F)ccc2N1 (configuration not stated) | 64.6 | 1.6 | 5.9 | 39.2 | 25 | 6.9
12 | CCNC1=NS(=O)(=O)c2cc(Br)ccc2N1 | 38.1 | < 1 | 4.6 | 6.2 | >6 | 6.5
13 | CCNC1=NS(=O)(=O)c2cc(F)ccc2N1 | 50.8 | 1 | 6.3 | > 300 | >300 | 8.6
14 | CCCNC1=NS(=O)(=O)c2cc(F)ccc2N1 | 69.2 | 2 | 7.7 | 166 | 83 | 15.1
15 | CC(C)C(C)NC1=NS(=O)(=O)c2cc(I)ccc2N1 (configuration not stated) | 91.9 | > 50 | 51.7 | 0.94 | <0.02 | 86.2
16 | CCC(C)NC1=NS(=O)(=O)c2cc(Br)ccc2N1 (configuration not stated) | 92.5 | 4 | 4 | 5.6 | 1.4 | 26.8
17 | O=S1(=O)NC(NCC2CC2)=Nc2ccc(F)cc21 | – | < 10 | 6.4 | 146 | >15 | 39.8

Row | SMILES | RIS (Rattus norvegicus [1]) [%] | IC50 (Rattus norvegicus [2]) [µM] | RIS (Rattus norvegicus [3]) [%] | EC50 (Rattus norvegicus [4]) [µM] | Selectivity (Rattus norvegicus [5]) | RIS (Rattus norvegicus [6]) [%]
18 | O=S1(=O)NC(NC2CCCC2)=Nc2ccc(F)cc21 | 68.8 | 1.8 | 5.4 | 58 | 32 | 6.6
19 | O=S1(=O)NC(NC2CCC2)=Nc2ccc(I)cc21 | – | < 10 | – | 22.2 | >2.2 | 30.6
20 | CNC1=NS(=O)(=O)c2cc(F)ccc2N1 | 76.1 | 2.2 | 5.7 | > 300 | >136 | 7.7
21 | C=CCNC1=Nc2ccc(F)cc2S(=O)(=O)N1 | 84.1 | 2.7 | 4.1 | > 300 | >111 | 12.8
22 | CC(C)C(C)NC1=NS(=O)(=O)c2cc(Br)ccc2N1 (configuration not stated) | 97.2 | > 10 | 21.4 | 2.6 | < 0.26 | 98.4
23 | CCC(C)NC1=NS(=O)(=O)c2cc(Cl)ccc2N1 (configuration not stated) | 85.4 | 3.1 | 5.5 | 15.5 | 5 | 19.9
24 | CCC(C)NC1=NS(=O)(=O)c2cc(I)ccc2N1 (configuration not stated) | 84.2 | > 10 | 22.5 | 1.3 | <0.13 | 64.8
25 | O=S1(=O)N=C(NC2CCC2)Nc2ccc(Cl)cc21 | 60.2 | 1.3 | 8.1 | 34.9 | 27 | 6.4
26 | C=CCNC1=Nc2ccc(Br)cc2S(=O)(=O)N1 | 77.2 | 2.8 | 4.8 | 3 | 1.1 | 23.7
27 | O=S1(=O)NC(NC2CCC2)=Nc2ccc(Br)cc21 | 54.8 | 1.1 | 6.1 | 21.7 | 20 | 9.6
28 | CCC(C)(C)NC1=NS(=O)(=O)c2cc(Cl)ccc2N1 | – | > 10 | – | 0.29 | <0.029 | 83.2
29 | CC(C)(C)NC1=NS(=O)(=O)c2cc(Cl)ccc2N1 | – | > 10 | – | 1.4 | <0.14 | 64.4
30 | CC(C)C(C)NC1=NS(=O)(=O)c2cc(F)ccc2N1 (configuration not stated) | 87.7 | 2.8 | 7.9 | 26.4 | 9 | 10.6
31 | C=CCNC1=Nc2ccc(Cl)cc2S(=O)(=O)N1 | 87.9 | 3.1 | 7.8 | 28.9 | 9 | 17.3
32 | CCC(CC)NC1=NS(=O)(=O)c2cc(I)ccc2N1 | – | > 10 | 17 | 79.1 | <7.9 | 67
33 | CC1=Nc2ccc(Cl)cc2S(=O)(=O)N1 [DIAZOXIDE] | – | – | 26.7 | 22.4 | – | –
34 | CC(N/C(=N\C#N)Nc1ccncc1)C(C)(C)C (configuration not stated) [PINACIDIL ANHYDROUS] | 97.7 | > 100 | 88.8 | 0.35 | – | –
